Source: PMC3367204 (Nucleic Acids Research, 2012)
Values after ≈ are worked out from the molar mass of the structure shown. Where two headings read alike, the source gives them in different places.

Legend:
E. coli mutant U754A = test: Sensitivity to telithromycin of E. coli cells; format: cell-based; conditions: Escherichia coli, MUTANTU754A, read-out: IC50 (growth inhibition)
Outline: (§1)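 Preculture at OD560 0.700 is diluted into LB and grown at 37°C with or without test compound, until the untreated culture reaches OD560 0.700. IC50 is the concentration that lowers OD to halfway between 0.700 and the bottom plateau of the dose curve. Means of three independent experiments.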

[1] = biological target: complex C containing ribosomes mutated in ribosomal protein L22: Δ82–84 (Escherichia coli, UniProt P60723+P61175, DEL82-84); test: Kinetics of telithromycin binding to complex C by competition with tylosin; conditions: for Kd: L22: Δ82–84, 4.5 mM Mg^2+, 150 mM NH4^+
[2] = system: complex C containing ribosomes with mutated 23S rRNA U2609C; test: as above; design: species or system Escherichia coli
[3] = biological target: complex C containing ribosomes mutated in ribosomal protein L4: Lys63Glu (Escherichia coli, UniProt P60723+P61175, K63E); test: as above; conditions: for Kd: L4: Lys63Glu, 4.5 mM Mg^2+, 150 mM NH4^+
[4] = system: E. coli mutant L4: Lys63Glu; test: Sensitivity to telithromycin of E. coli cells; format: cell-based; conditions: Escherichia coli, read-out: IC50 (growth inhibition)
Outline: as §1

[5] = biological target: T1, complex C prepared from E. coli ribosomes (PTase activity) (Escherichia coli, UniProt P60723+P61175); test: Puromycin reaction; format: biochemical; conditions: 2 μΜ telithromycin, 200 μΜ puromycin, buffer A, 25°C
Outline: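 Complex C from E. coli ribosomes reacts with 200 µM puromycin at 25°C in buffer A (100 mM Tris/HCl pH 7.2, 4.5 mM Mg acetate, 150 mM NH4Cl), alone or with 2 µM test compound or 2 µM tylosin. AcPhe-puromycin formation is followed over time. Means of three independent experiments.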

E. coli mutant U2609C = test: Sensitivity to telithromycin of E. coli cells; format: cell-based; conditions: Escherichia coli, MUTANTU2609C, read-out: IC50 (growth inhibition)
Outline: as §1

[6] = biological target: complex C containing ribosomes with mutated 23S rRNA U754A (Escherichia coli, UniProt P60723+P61175); test: Kinetics of telithromycin binding to complex C by competition with tylosin; conditions: for Kd: U754A, 4.5 mM Mg^2+, 150 mM NH4^+
[7] = biological target: complex C (poly(U)-programmed E. coli ribosomes), wild-type (Escherichia coli, UniProt P60723+P61175); format: binding; conditions: for Kd: Wild-type; for Kd / koff: 4.5 mM Mg^2+, 150 mM NH4^+; for koff: read-out: koff,T, Wild-type
wild-type E. coli cells = test: Sensitivity to telithromycin of E. coli cells; format: cell-based; conditions: Escherichia coli, read-out: IC50 (growth inhibition)
Outline: as §1

[8] = system: 23S rRNA of complex C prepared from E. coli ribosomes; test: Footprinting; format: binding, Escherichia coli
Outline: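 Complex C (10 pmol; 100 nM) is incubated at 25°C in buffer B (50 mM HEPES/KOH pH 7.2, 4.5 mM Mg acetate, 150 mM NH4Cl, 5 mM DTT), optionally with 100 µM spermine. […] Probing uses DMS, kethoxal or CMCT, with 23S rRNA read by primer extension on 6% polyacrylamide/7 M urea gels. Band intensity is normalized to the no-compound control; means of three runs.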

[9] = system: E. coli mutant L22: Δ82–84; test: Sensitivity to telithromycin of E. coli cells; format: cell-based; conditions: Escherichia coli, read-out: IC50 (growth inhibition)
Outline: as §1

[10] = biological target: T1, complex C prepared from E. coli ribosomes (PTase activity); conditions: 4.5 mM Mg^2+ and 150 mM NH4^+; cited from earlier work
[11] = C*T (final site), 4.5 mM Mg^2+ 150 mM NH4^+
[12] = C*T (final site), 4.5 mM Mg^2+ 150 mM NH4^+ 100 μΜ spermine
[13] = CT (initial site, 5 s), 4.5 mM Mg^2+ 150 mM NH4^+
[14] = CT (initial site, 5 s), 4.5 mM Mg^2+ 150 mM NH4^+ 100 μΜ spermine

Structure (SMILES): CC[C@H]1OC(=O)[C@H](C)C(=O)[C@H](C)[C@@H](O[C@@H]2O[C@H](C)C[C@H](N(C)C)[C@H]2O)[C@](C)(OC)C[C@@H](C)C(=O)[C@H](C)[C@H]2N(CCCCn3cnc(-c4cccnc4)c3)C(=O)O[C@]12C [telithromycin]
- IC50 (E. coli mutant U754A): 14.8 ± 2.5 µg/mL (≈ 18.2 µM)
- Kd ([1]; K*T): 210 ± 30.9 nM
- Kd ([1]; KT): 530 ± 42 nM
- Enhancement in dissociation rate constant koff,T by mutation ([1]; L22: Δ82–84 vs wild-type): about 4 fold
- Increase in overall dissociation constant K*T by mutation ([1]; L22: Δ82–84 vs wild-type): 25 fold
- Reduction in association rate constant kon,T by mutation ([1]; L22: Δ82–84 vs wild-type): 10 fold
- koff ([1]; read-out: koff,T): 0.0005 s⁻¹
- Enhancement of overall constant Κ*T by mutation ([2]; U2609C vs wild-type): 20 fold
- koff,T ([2]; U2609C, 4.5 mM Mg^2+, 150 mM NH4^+): 0.0395 ± 0.0031 min^_1
- Kd ([2]; read-out: K*T, U2609C, 4.5 mM Mg^2+, 150 mM NH4^+): 148 ± 18.9 nM
- Kd ([2]; read-out: KT, U2609C, 4.5 mM Mg^2+, 150 mM NH4^+): 536 ± 43 nM
- Kd ([3]; K*T): 12 ± 2.67 nM
- Kd ([3]; KT): 470 ± 48 nM
- koff ([3]; read-out: koff,T): 0.000127 s⁻¹
- IC50 [4]: 12 ± 2.1 µg/mL (≈ 14.8 µM)
- Inhibition of AcPhe-puromycin synthesis [5]: fails to inhibit
- IC50 (E. coli mutant U2609C): 41.6 ± 4.3 µg/mL (≈ 51.2 µM)
- Kd ([6]; K*T): 22.6 ± 3.22 nM
- Kd ([6]; KT): 604 ± 45 nM
- Effect of mutation on koff,T constant ([6]; U754A vs wild-type): doubling
- Reversal of inactivation of complex C by tylosin ([7]; 4 μΜ tylosin, telithromycin >10 μΜ): entirely reversed
- Decrease of kon,T value by polyamines ([7]; 100 μΜ spermine or 50 μΜ spermine and 2 mM spermidine vs no polyamines): 83%
- Kd ([7]; K*T, 50 μΜ spermine, 2 mM spermidine): 75.7 ± 8.8 nM
- Kd ([7]; K*T, 100 μΜ spermine): 91.4 ± 11.2 nM
- Kd ([7]; KT, 50 μΜ spermine, 2 mM spermidine): 1714 ± 13 nM
- Kd ([7]; KT, 100 μΜ spermine): 2500 ± 185 nM
- Kd ([7]; KT, initial low-affinity site): 500 ± 44 nM
- koff.T lower than the rate constant for drop off (Lovmar et al.) ([7]; compared with drop off rate constant of ref 3): 10 times
- Increase of KT* value by polyamines ([7]; polyamine buffer vs no polyamines): 10 fold
- Decrease in the affinity of telithromycin for the initial site by spermine ([7]; presence of spermine): 5 fold
- koff [7]: 0.000137 s⁻¹
- koff ([7]; 100 μΜ spermine): 4.83e-05 s⁻¹
- IC50 (wild-type E. coli cells): 4 ± 0.8 µg/mL (≈ 4.93 µM)
- Relative reactivity of 23S rRNA residue A752 (ratio to complex C) [8, 11]: 0.30 ± 0.02 ^*^, **
- Relative reactivity of 23S rRNA residue A789 (ratio to complex C) [8, 11]: 0.89 ± 0.08
- Relative reactivity of 23S rRNA residue A2058 (ratio to complex C) [8, 11]: 0.25 ± 0.03 ^*
- Relative reactivity of 23S rRNA residue A2059 (ratio to complex C) [8, 11]: 0.42 ± 0.03 ^*
- Relative reactivity of 23S rRNA residue A2062 (ratio to complex C) [8, 11]: 1.28 ± 0.15 ^*
- Relative reactivity of 23S rRNA residue C2611 (ratio to complex C) [8, 11]: 0.60 ± 0.08 ^*
- Relative reactivity of 23S rRNA residue G2505 (ratio to complex C) [8, 11]: 0.78 ± 0.11 ^*
- Relative reactivity of 23S rRNA residue U790 (ratio to complex C) [8, 11]: 0.85 ± 0.08 ^*^, **
- Relative reactivity of 23S rRNA residue U2609 (ratio to complex C) [8, 11]: 0.72 ± 0.04 ^*^, **
- Relative reactivity of 23S rRNA residue A752 (ratio to complex C) [8, 12]: 0.87 ± 0.07 ^*
- Relative reactivity of 23S rRNA residue A789 (ratio to complex C) [8, 12]: 0.93 ± 0.08
- Relative reactivity of 23S rRNA residue A2058 (ratio to complex C) [8, 12]: 0.38 ± 0.02 ^*^, **
- Relative reactivity of 23S rRNA residue A2059 (ratio to complex C) [8, 12]: 0.57 ± 0.03 ^*^, **
- Relative reactivity of 23S rRNA residue A2062 (ratio to complex C) [8, 12]: 1.15 ± 0.14
- Relative reactivity of 23S rRNA residue C2611 (ratio to complex C) [8, 12]: 0.97 ± 0.05
- Relative reactivity of 23S rRNA residue G2505 (ratio to complex C) [8, 12]: 0.85 ± 0.06 ^*
- Relative reactivity of 23S rRNA residue U790 (ratio to complex C) [8, 12]: 0.93 ± 0.08**
- Relative reactivity of 23S rRNA residue U2609 (ratio to complex C) [8, 12]: 0.90 ± 0.08
- Relative reactivity of 23S rRNA residue A752 (ratio to complex C) [8, 13]: 0.65 ± 0.05
- Relative reactivity of 23S rRNA residue A789 (ratio to complex C) [8, 13]: 0.78 ± 0.07
- Relative reactivity of 23S rRNA residue A2058 (ratio to complex C) [8, 13]: 0.20 ± 0.02
- Relative reactivity of 23S rRNA residue A2059 (ratio to complex C) [8, 13]: 0.38 ± 0.03
- Relative reactivity of 23S rRNA residue A2062 (ratio to complex C) [8, 13]: 1.33 ± 0.18
- Relative reactivity of 23S rRNA residue C2611 (ratio to complex C) [8, 13]: 0.60 ± 0.09
- Relative reactivity of 23S rRNA residue G2505 (ratio to complex C) [8, 13]: 0.65 ± 0.09
- Relative reactivity of 23S rRNA residue U790 (ratio to complex C) [8, 13]: 0.60 ± 0.07
- Relative reactivity of 23S rRNA residue U2609 (ratio to complex C) [8, 13]: 0.95 ± 0.07
- Relative reactivity of 23S rRNA residue A752 (ratio to complex C) [8, 14]: 0.75 ± 0.05
- Relative reactivity of 23S rRNA residue A789 (ratio to complex C) [8, 14]: 0.82 ± 0.08
- Relative reactivity of 23S rRNA residue A2058 (ratio to complex C) [8, 14]: 0.30 ± 0.01
- Relative reactivity of 23S rRNA residue A2059 (ratio to complex C) [8, 14]: 0.45 ± 0.05
- Relative reactivity of 23S rRNA residue A2062 (ratio to complex C) [8, 14]: 1.20 ± 0.14
- Relative reactivity of 23S rRNA residue C2611 (ratio to complex C) [8, 14]: 0.98 ± 0.05
- Relative reactivity of 23S rRNA residue G2505 (ratio to complex C) [8, 14]: 0.72 ± 0.07
- Relative reactivity of 23S rRNA residue U790 (ratio to complex C) [8, 14]: 0.70 ± 0.07
- Relative reactivity of 23S rRNA residue U2609 (ratio to complex C) [8, 14]: 0.97 ± 0.07
- IC50 [9]: 50 ± 6.5 µg/mL (≈ 61.6 µM)

Structure (SMILES): CC[C@H]1OC(=O)C[C@@H](O)[C@H](C)[C@@H](O[C@@H]2O[C@H](C)[C@@H](O[C@H]3C[C@@](C)(O)[C@@H](O)[C@H](C)O3)[C@H](N(C)C)[C@H]2O)[C@@H](CC=O)C[C@@H](C)C(=O)/C=C/C(C)=C/[C@@H]1CO[C@@H]1O[C@H](C)[C@@H](O)[C@@H](OC)[C@H]1OC [tylosin]
- Inhibition of AcPhe-puromycin synthesis [10]: inhibits
